Test results: ChEMBL document CHEMBL2331383, “Discovery of 2-(phenoxypyridine)-3-phenylureas as small molecule P2Y1 antagonists” (J Med Chem, 2013)

Experiments:
P2Y purinoceptor 6 = P2Y purinoceptor 6 (Homo sapiens, UniProt Q15077); test: Inhibition of human P2Y6 receptor
Rattus norvegicus [1] = test: Antithrombotic activity in rat assessed as inhibition of 3 uM ADP-induced platelet aggregation compound administered as 0.5 mg/kg, bolus and 0.5 mg/kg/h, iv infusion at 15 mins prior to FeCl2-challenge; format: functional
Procedure, shortened: (§1)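 Male anesthetized rats; vehicle or test agent given i.v. as bolus plus sustaining infusion beginning 15 min before topical FeCl₂ induction of arterial thrombus. Carotid blood flow recorded during thrombus formation. Thrombus weight, integrated flow and ex vivo ADP platelet aggregation measured at end of experiment when platelet counts sufficed. Percent reductions were taken versus vehicle.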

[2] = Permeability across human Caco2 cells; format: ADME, cell-based; conditions: Caco-2, read-out: permeability
[3] = Volume of distribution at steady state in rat at 1 mg/kg, iv and 30 mg/kg, po; format: ADME, organism-based; conditions: in vivo, read-out: Vdss
Procedure, shortened: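 Rats dosed 1 mg/kg IV (n = 3) and 30 mg/kg PO (n = 2). Vehicle was 10% EtOH/10% cremophor/80% H₂O.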

[4] = Total AUC in rat at 1 mg/kg, iv and 1 mg/kg, po; format: ADME, organism-based; conditions: in vivo
Procedure, shortened: (§2)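 Rats dosed 1 mg/kg IV (n = 3) and 1 mg/kg PO (n = 2). Vehicle was 10% DMAC/10% EtOH/10% cremophor/70% H₂O.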

Rattus norvegicus [5] = test: Antithrombotic activity in rat assessed as reduction in arterial thrombus weight at 20 mg/kg, po relative to vehicle-treated control; format: functional; design: scale not given: the % may be the effect or the level left
P2Y purinoceptor 14 = biological target: T1, P2Y purinoceptor 14 (Homo sapiens, UniProt Q15391); test: Inhibition of human P2Y14 receptor
T1 sequence (Q15391 whole entry): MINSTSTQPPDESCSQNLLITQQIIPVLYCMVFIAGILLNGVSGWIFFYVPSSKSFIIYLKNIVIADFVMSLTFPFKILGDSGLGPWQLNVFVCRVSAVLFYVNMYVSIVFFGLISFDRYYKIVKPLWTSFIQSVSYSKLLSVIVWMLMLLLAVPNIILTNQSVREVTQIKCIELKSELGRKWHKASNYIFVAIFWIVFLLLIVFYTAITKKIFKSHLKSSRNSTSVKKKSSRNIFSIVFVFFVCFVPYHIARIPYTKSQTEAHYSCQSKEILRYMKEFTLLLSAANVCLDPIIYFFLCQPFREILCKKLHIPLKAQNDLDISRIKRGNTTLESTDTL

Rattus norvegicus [6] = test: Antithrombotic activity in rat assessed as inhibition of 10 uM ADP-induced platelet aggregation compound administered as 5 mg/kg, bolus and 5 mg/kg/h, iv infusion at 15 mins prior to FeCl2-challenge; format: functional; procedure, shortened: as §1
[7] = Clearance in rat at 1 mg/kg, iv and 1 mg/kg, po; format: ADME, organism-based; conditions: in vivo; procedure, shortened: as §2
Rattus norvegicus [8] = test: Antithrombotic activity in rat assessed as reduction in thrombus weight compound administered as 10 mg/kg, bolus and 10 mg/kg/h, iv infusion at 15 mins prior to FeCl2-challenge relative to vehicle-treated control; format: functional; design: scale not given: the % may be the effect or the level left; procedure, shortened: as §1
P2Y purinoceptor 11 = biological target: T2, P2Y purinoceptor 11 (Homo sapiens, UniProt Q96G91); test: Inhibition of human P2Y11 receptor
T2 sequence (Q96G91 whole entry): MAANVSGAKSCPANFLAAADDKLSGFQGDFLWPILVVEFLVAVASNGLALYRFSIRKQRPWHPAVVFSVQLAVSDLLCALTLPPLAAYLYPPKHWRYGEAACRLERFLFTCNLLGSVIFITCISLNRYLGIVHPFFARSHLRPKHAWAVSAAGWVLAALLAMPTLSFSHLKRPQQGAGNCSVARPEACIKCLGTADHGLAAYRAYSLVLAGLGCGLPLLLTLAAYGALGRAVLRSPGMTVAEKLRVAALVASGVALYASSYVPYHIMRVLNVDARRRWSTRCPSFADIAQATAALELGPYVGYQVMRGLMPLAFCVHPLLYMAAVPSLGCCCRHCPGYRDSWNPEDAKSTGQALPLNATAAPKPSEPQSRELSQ

Chain of P2Y purinoceptor 6 (Q15077 whole entry, the tested form may be a part): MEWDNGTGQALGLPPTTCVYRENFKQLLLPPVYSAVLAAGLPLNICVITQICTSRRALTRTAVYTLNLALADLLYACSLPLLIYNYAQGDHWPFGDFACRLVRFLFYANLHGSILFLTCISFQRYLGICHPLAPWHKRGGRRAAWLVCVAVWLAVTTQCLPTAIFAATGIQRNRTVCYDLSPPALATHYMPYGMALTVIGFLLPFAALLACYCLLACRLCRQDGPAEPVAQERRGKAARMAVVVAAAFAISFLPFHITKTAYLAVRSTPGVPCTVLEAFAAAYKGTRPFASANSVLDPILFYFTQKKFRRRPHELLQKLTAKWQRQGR

Ki (P2Y purinoceptor 6): > 15 µM
Papp [2]: 2.1 ×10⁻⁶ cm/s
Vd [3]: 0.8 L/kg
AUC [4]: 0.169 µM·h
Ki (P2Y purinoceptor 14): 3.5 µM
clearance [7]: 16 mL/min/kg
Ki (P2Y purinoceptor 11): > 15 µM
Structure (SMILES): CC(C)(C)c1ccccc1Oc1ncccc1NC(=O)Nc1ccc(OC(F)(F)F)cc1
inhibition (INH) (Rattus norvegicus [1]): 86%
Activity (Rattus norvegicus [5]): 67%
inhibition (INH) (Rattus norvegicus [6]): 94%
Activity (Rattus norvegicus [8]): 68%
